# Laboratory results reported in ChEMBL document CHEMBL5058577, “EUbOPEN Chemogenomics Library 2 (Multiplex)” (2022).
# Test system: Fibroblast
# Assay: Multiplex assay against human fibroblast
# Format: toxicity, cell-based
# In short: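 Live cells were stained at seeding with Hoechst33342, BioTracker Green Microtubule Cytoskeleton Dye, MitoTracker Red and Annexin V Alexa Fluor 680, then imaged on a CQ1 microscope at 37°C and 5% CO2 after compound addition. CellPathfinder machine-learning gating split cells into Hoechst high-intensity objects or normal cells. Normal cells were split into healthy, pyknosed or fragmented nuclei, and pyknosed cells into mitotic or apoptotic. Tubulin, mitochondrial-mass and membrane-permeability phenotypes are per cents of healthy-nucleus cells.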
# [1] = 12 h, 1 µM, compound concentration 1 uM, replicate 1
# [2] = 12 h, 1 µM, compound concentration 1 uM, replicate 2
# [3] = 12 h, 10 µM, compound concentration 10 uM, replicate 1
# [4] = 12 h, 10 µM, compound concentration 10 uM, replicate 2
# [5] = 24 h, 1 µM, compound concentration 1 uM, replicate 1
# [6] = 24 h, 1 µM, compound concentration 1 uM, replicate 2
# [7] = 24 h, 10 µM, compound concentration 10 uM, replicate 1
# [8] = 24 h, 10 µM, compound concentration 10 uM, replicate 2
# [9] = 48 h, 1 µM, compound concentration 1 uM, replicate 1
# [10] = 48 h, 1 µM, compound concentration 1 uM, replicate 2
# [11] = 48 h, 10 µM, compound concentration 10 uM, replicate 1
# [12] = 48 h, 10 µM, compound concentration 10 uM, replicate 2
compound,measurement,setting,value
C=CCN1C[C@H](C(=O)N(CCCN(C)C)C(=O)NCC)C[C@@H]2c3cccc4[nH]cc(c34)C[C@H]21 [CABERGOLINE],Population Apoptotic (%),[1],69%
same,Population Fragmented Nuclei (%),[1],13%
same,Population Healthy Nuclei (%),[1],78%
same,Population Hoechst High Intensity Objects (%),[1],6%
same,Population Membrane Permeable-Phenotype (%),[1],0%
same,Population Mitochondria Different-Phenotype (%),[1],2%
same,Population Mitotic Cells (%),[1],30%
same,Population Normal (%),[1],93%
same,Population Pyknosed Nuclei (%),[1],7%
same,Population Tubulin-Different-Phenotype (%),[1],26%
same,Total Cell Count,[1],186
same,Population Apoptotic (%),[2],35%
same,Population Fragmented Nuclei (%),[2],20%
same,Population Healthy Nuclei (%),[2],46%
same,Population Membrane Permeable-Phenotype (%),[2],4%
same,Population Mitochondria Different-Phenotype (%),[2],1%
same,Population Mitotic Cells (%),[2],64%
same,Population Pyknosed Nuclei (%),[2],33%
same,Population Tubulin-Different-Phenotype (%),[2],25%
same,Total Cell Count,[2],144
same,Population Apoptotic (%),[3],50%
same,Population Fragmented Nuclei (%),[3],25%
same,Population Healthy Nuclei (%),[3],64%
same,Population Hoechst High Intensity Objects (%),[3],3%
same,Population Membrane Permeable-Phenotype (%),[3],0%
same,Population Mitochondria Different-Phenotype (%),[3],11%
same,Population Mitotic Cells (%),[3],50%
same,Population Normal (%),[3],96%
same,Population Pyknosed Nuclei (%),[3],10%
same,Population Tubulin-Different-Phenotype (%),[3],46%
same,Total Cell Count,[3],248
same,Population Apoptotic (%),[4],35%
same,Population Fragmented Nuclei (%),[4],44%
same,Population Healthy Nuclei (%),[4],39%
same,Population Hoechst High Intensity Objects (%),[4],5%
same,Population Membrane Permeable-Phenotype (%),[4],6%
same,Population Mitochondria Different-Phenotype (%),[4],10%
same,Population Mitotic Cells (%),[4],64%
same,Population Normal (%),[4],94%
same,Population Pyknosed Nuclei (%),[4],16%
same,Population Tubulin-Different-Phenotype (%),[4],53%
same,Total Cell Count,[4],178
same,Population Apoptotic (%),[5],68%
same,Population Fragmented Nuclei (%),[5],15%
same,Population Healthy Nuclei (%),[5],74%
same,Population Hoechst High Intensity Objects (%),[5],4%
same,Population Membrane Permeable-Phenotype (%),[5],1%
same,Population Mitochondria Different-Phenotype (%),[5],3%
same,Population Mitotic Cells (%),[5],31%
same,Population Normal (%),[5],95%
same,Population Pyknosed Nuclei (%),[5],10%
same,Population Tubulin-Different-Phenotype (%),[5],33%
same,Total Cell Count,[5],198
same,Population Apoptotic (%),[6],44%
same,Population Fragmented Nuclei (%),[6],24%
same,Population Healthy Nuclei (%),[6],46%
same,Population Hoechst High Intensity Objects (%),[6],6%
same,Population Membrane Permeable-Phenotype (%),[6],3%
same,Population Mitotic Cells (%),[6],55%
same,Population Normal (%),[6],93%
same,Population Pyknosed Nuclei (%),[6],29%
same,Population Tubulin-Different-Phenotype (%),[6],39%
same,Total Cell Count,[6],132
same,Population Apoptotic (%),[7],73%
same,Population Fragmented Nuclei (%),[7],28%
same,Population Healthy Nuclei (%),[7],65%
same,Population Hoechst High Intensity Objects (%),[7],1%
same,Population Membrane Permeable-Phenotype (%),[7],0%
same,Population Mitochondria Different-Phenotype (%),[7],7%
same,Population Mitotic Cells (%),[7],26%
same,Population Normal (%),[7],98%
same,Population Pyknosed Nuclei (%),[7],5%
same,Population Tubulin-Different-Phenotype (%),[7],44%
same,Total Cell Count,[7],274
same,Population Apoptotic (%),[8],43%
same,Population Fragmented Nuclei (%),[8],43%
same,Population Healthy Nuclei (%),[8],46%
same,Population Hoechst High Intensity Objects (%),[8],10%
same,Population Membrane Permeable-Phenotype (%),[8],2%
same,Population Mitochondria Different-Phenotype (%),[8],5%
same,Population Mitotic Cells (%),[8],56%
same,Population Normal (%),[8],89%
same,Population Pyknosed Nuclei (%),[8],9%
same,Population Tubulin-Different-Phenotype (%),[8],53%
same,Total Cell Count,[8],181
same,Population Apoptotic (%),[9],56%
same,Population Fragmented Nuclei (%),[9],15%
same,Population Healthy Nuclei (%),[9],75%
same,Population Hoechst High Intensity Objects (%),[9],5%
same,Population Membrane Permeable-Phenotype (%),[9],0%
same,Population Mitochondria Different-Phenotype (%),[9],6%
same,Population Mitotic Cells (%),[9],43%
same,Population Normal (%),[9],94%
same,Population Pyknosed Nuclei (%),[9],8%
same,Population Tubulin-Different-Phenotype (%),[9],34%
same,Total Cell Count,[9],189
same,Population Apoptotic (%),[10],58%
same,Population Fragmented Nuclei (%),[10],24%
same,Population Healthy Nuclei (%),[10],54%
same,Population Hoechst High Intensity Objects (%),[10],7%
same,Population Membrane Permeable-Phenotype (%),[10],6%
same,Population Mitochondria Different-Phenotype (%),[10],1%
same,Population Mitotic Cells (%),[10],41%
same,Population Normal (%),[10],92%
same,Population Pyknosed Nuclei (%),[10],21%
same,Population Tubulin-Different-Phenotype (%),[10],33%
same,Total Cell Count,[10],156
same,Population Apoptotic (%),[11],72%
same,Population Fragmented Nuclei (%),[11],24%
same,Population Healthy Nuclei (%),[11],68%
same,Population Hoechst High Intensity Objects (%),[11],4%
same,Population Membrane Permeable-Phenotype (%),[11],1%
same,Population Mitochondria Different-Phenotype (%),[11],4%
same,Population Mitotic Cells (%),[11],27%
same,Population Normal (%),[11],95%
same,Population Pyknosed Nuclei (%),[11],6%
same,Population Tubulin-Different-Phenotype (%),[11],46%
same,Total Cell Count,[11],282
same,Population Apoptotic (%),[12],46%
same,Population Fragmented Nuclei (%),[12],52%
same,Population Healthy Nuclei (%),[12],37%
same,Population Hoechst High Intensity Objects (%),[12],5%
same,Population Membrane Permeable-Phenotype (%),[12],6%
same,Population Mitochondria Different-Phenotype (%),[12],11%
same,Population Mitotic Cells (%),[12],53%
same,Population Normal (%),[12],94%
same,Population Pyknosed Nuclei (%),[12],9%
same,Population Tubulin-Different-Phenotype (%),[12],44%
same,Total Cell Count,[12],170
CCCCC[C@H](O)/C=C/[C@H]1[C@H](O)CC(=O)[C@@H]1CCCCCCC(=O)O [ALPROSTADIL],Population Apoptotic (%),[1],61%
same,Population Fragmented Nuclei (%),[1],16%
same,Population Healthy Nuclei (%),[1],71%
same,Population Hoechst High Intensity Objects (%),[1],0%
same,Population Membrane Permeable-Phenotype (%),[1],0%
same,Population Mitochondria Different-Phenotype (%),[1],1%
same,Population Mitotic Cells (%),[1],38%
same,Population Normal (%),[1],99%
same,Population Pyknosed Nuclei (%),[1],12%
same,Population Tubulin-Different-Phenotype (%),[1],12%
same,Total Cell Count,[1],150
same,Population Apoptotic (%),[2],43%
same,Population Fragmented Nuclei (%),[2],23%
same,Population Healthy Nuclei (%),[2],57%
same,Population Hoechst High Intensity Objects (%),[2],4%
same,Population Membrane Permeable-Phenotype (%),[2],10%
same,Population Mitochondria Different-Phenotype (%),[2],2%
same,Population Mitotic Cells (%),[2],56%
same,Population Normal (%),[2],95%
same,Population Pyknosed Nuclei (%),[2],18%
same,Population Tubulin-Different-Phenotype (%),[2],38%
same,Total Cell Count,[2],169
same,Population Apoptotic (%),[3],36%
same,Population Fragmented Nuclei (%),[3],7%
same,Population Healthy Nuclei (%),[3],75%
same,Population Hoechst High Intensity Objects (%),[3],5%
same,Population Membrane Permeable-Phenotype (%),[3],2%
same,Population Mitochondria Different-Phenotype (%),[3],4%
same,Population Mitotic Cells (%),[3],63%
same,Population Normal (%),[3],94%
same,Population Pyknosed Nuclei (%),[3],17%
same,Population Tubulin-Different-Phenotype (%),[3],26%
same,Total Cell Count,[3],136
same,Population Apoptotic (%),[4],34%
same,Population Fragmented Nuclei (%),[4],25%
same,Population Healthy Nuclei (%),[4],43%
same,Population Hoechst High Intensity Objects (%),[4],16%
same,Population Membrane Permeable-Phenotype (%),[4],11%
same,Population Mitochondria Different-Phenotype (%),[4],1%
same,Population Mitotic Cells (%),[4],65%
same,Population Normal (%),[4],83%
same,Population Pyknosed Nuclei (%),[4],31%
same,Population Tubulin-Different-Phenotype (%),[4],45%
same,Total Cell Count,[4],146
same,Population Apoptotic (%),[5],25%
same,Population Fragmented Nuclei (%),[5],15%
same,Population Healthy Nuclei (%),[5],73%
same,Population Hoechst High Intensity Objects (%),[5],0%
same,Population Membrane Permeable-Phenotype (%),[5],0%
same,Population Mitochondria Different-Phenotype (%),[5],1%
same,Population Mitotic Cells (%),[5],75%
same,Population Normal (%),[5],99%
same,Population Pyknosed Nuclei (%),[5],10%
same,Population Tubulin-Different-Phenotype (%),[5],15%
same,Total Cell Count,[5],147
same,Population Apoptotic (%),[6],43%
same,Population Fragmented Nuclei (%),[6],22%
same,Population Healthy Nuclei (%),[6],53%
same,Population Hoechst High Intensity Objects (%),[6],2%
same,Population Membrane Permeable-Phenotype (%),[6],8%
same,Population Mitochondria Different-Phenotype (%),[6],8%
same,Population Mitotic Cells (%),[6],56%
same,Population Normal (%),[6],97%
same,Population Pyknosed Nuclei (%),[6],24%
same,Population Tubulin-Different-Phenotype (%),[6],40%
same,Total Cell Count,[6],165
same,Population Apoptotic (%),[7],63%
same,Population Fragmented Nuclei (%),[7],14%
same,Population Healthy Nuclei (%),[7],69%
same,Population Hoechst High Intensity Objects (%),[7],2%
same,Population Membrane Permeable-Phenotype (%),[7],0%
same,Population Mitochondria Different-Phenotype (%),[7],2%
same,Population Mitotic Cells (%),[7],36%
same,Population Normal (%),[7],97%
same,Population Pyknosed Nuclei (%),[7],15%
same,Population Tubulin-Different-Phenotype (%),[7],19%
same,Total Cell Count,[7],147
same,Population Apoptotic (%),[8],30%
same,Population Fragmented Nuclei (%),[8],27%
same,Population Healthy Nuclei (%),[8],45%
same,Population Hoechst High Intensity Objects (%),[8],13%
same,Population Membrane Permeable-Phenotype (%),[8],16%
same,Population Mitochondria Different-Phenotype (%),[8],3%
same,Population Mitotic Cells (%),[8],69%
same,Population Normal (%),[8],86%
same,Population Pyknosed Nuclei (%),[8],26%
same,Population Tubulin-Different-Phenotype (%),[8],59%
same,Total Cell Count,[8],157
same,Population Apoptotic (%),[9],32%
same,Population Fragmented Nuclei (%),[9],18%
same,Population Healthy Nuclei (%),[9],62%
same,Population Hoechst High Intensity Objects (%),[9],1%
same,Population Membrane Permeable-Phenotype (%),[9],1%
same,Population Mitochondria Different-Phenotype (%),[9],4%
same,Population Mitotic Cells (%),[9],67%
same,Population Normal (%),[9],98%
same,Population Pyknosed Nuclei (%),[9],18%
same,Population Tubulin-Different-Phenotype (%),[9],30%
same,Total Cell Count,[9],152
same,Population Apoptotic (%),[10],55%
same,Population Fragmented Nuclei (%),[10],26%
same,Population Healthy Nuclei (%),[10],51%
same,Population Hoechst High Intensity Objects (%),[10],3%
same,Population Membrane Permeable-Phenotype (%),[10],6%
same,Population Mitochondria Different-Phenotype (%),[10],8%
same,Population Mitotic Cells (%),[10],44%
same,Population Normal (%),[10],96%
same,Population Pyknosed Nuclei (%),[10],21%
same,Population Tubulin-Different-Phenotype (%),[10],44%
same,Total Cell Count,[10],162
same,Population Apoptotic (%),[11],62%
same,Population Fragmented Nuclei (%),[11],11%
same,Population Healthy Nuclei (%),[11],62%
same,Population Hoechst High Intensity Objects (%),[11],2%
same,Population Membrane Permeable-Phenotype (%),[11],1%
same,Population Mitochondria Different-Phenotype (%),[11],7%
same,Population Mitotic Cells (%),[11],37%
same,Population Normal (%),[11],97%
same,Population Pyknosed Nuclei (%),[11],26%
same,Population Tubulin-Different-Phenotype (%),[11],34%
same,Total Cell Count,[11],144
same,Population Apoptotic (%),[12],48%
same,Population Fragmented Nuclei (%),[12],33%
same,Population Healthy Nuclei (%),[12],44%
same,Population Hoechst High Intensity Objects (%),[12],16%
same,Population Membrane Permeable-Phenotype (%),[12],13%
same,Population Mitotic Cells (%),[12],51%
same,Population Normal (%),[12],83%
same,Population Pyknosed Nuclei (%),[12],22%
same,Population Tubulin-Different-Phenotype (%),[12],60%
